Holding throughout (type): cell-based
The target of test [1] is T1, 3-hydroxy-3-methylglutaryl-coenzyme A reductase (Homo sapiens) (UniProt P04035).
T1 sequence (whole entry): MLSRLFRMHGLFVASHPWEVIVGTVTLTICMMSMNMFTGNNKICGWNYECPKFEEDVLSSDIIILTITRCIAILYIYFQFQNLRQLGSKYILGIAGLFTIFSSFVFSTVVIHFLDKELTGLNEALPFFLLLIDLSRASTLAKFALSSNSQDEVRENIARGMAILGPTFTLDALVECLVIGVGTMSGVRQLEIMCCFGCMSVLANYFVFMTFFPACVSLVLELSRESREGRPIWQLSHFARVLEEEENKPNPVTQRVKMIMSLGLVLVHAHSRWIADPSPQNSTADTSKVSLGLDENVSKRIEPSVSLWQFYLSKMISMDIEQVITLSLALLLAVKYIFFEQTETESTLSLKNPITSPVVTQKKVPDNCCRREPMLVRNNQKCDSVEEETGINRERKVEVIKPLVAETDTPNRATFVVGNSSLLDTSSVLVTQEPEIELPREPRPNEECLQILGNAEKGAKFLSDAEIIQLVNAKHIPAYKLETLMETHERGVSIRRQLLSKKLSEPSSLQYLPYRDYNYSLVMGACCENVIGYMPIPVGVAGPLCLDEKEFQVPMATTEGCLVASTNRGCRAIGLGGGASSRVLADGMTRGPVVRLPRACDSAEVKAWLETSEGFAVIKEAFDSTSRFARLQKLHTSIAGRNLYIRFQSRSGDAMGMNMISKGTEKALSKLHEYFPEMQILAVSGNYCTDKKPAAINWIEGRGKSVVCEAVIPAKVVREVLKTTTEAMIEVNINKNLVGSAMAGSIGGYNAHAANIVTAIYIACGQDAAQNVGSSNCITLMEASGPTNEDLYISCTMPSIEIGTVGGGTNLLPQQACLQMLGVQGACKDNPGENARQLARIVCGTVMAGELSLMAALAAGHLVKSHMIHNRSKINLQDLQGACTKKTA
Description: (§1) Induction of human HMGCR-dCat-ELuc degradation expressed in HEK293 cells assessed as reduction in luciferase activity after 4 hrs by luciferase reporter assay. A digest of the protocol: (§2)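 HEK293 clone stably expressing HMGCR-dCat-ELuc, kept under 0.4 mg/mL G418 and picked from limiting-dilution clones. Cells exposed to compound for 4 h, then luciferase activity read as a measure of reporter protein level. Compounds came from 10 mM DMSO stocks (ethanol stock for 25HC). SD of triplicate experiments.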

In test [2] the target is T2, Sterol regulatory element-binding protein 1 (Homo sapiens) (UniProt P36956).
T2 sequence (whole entry): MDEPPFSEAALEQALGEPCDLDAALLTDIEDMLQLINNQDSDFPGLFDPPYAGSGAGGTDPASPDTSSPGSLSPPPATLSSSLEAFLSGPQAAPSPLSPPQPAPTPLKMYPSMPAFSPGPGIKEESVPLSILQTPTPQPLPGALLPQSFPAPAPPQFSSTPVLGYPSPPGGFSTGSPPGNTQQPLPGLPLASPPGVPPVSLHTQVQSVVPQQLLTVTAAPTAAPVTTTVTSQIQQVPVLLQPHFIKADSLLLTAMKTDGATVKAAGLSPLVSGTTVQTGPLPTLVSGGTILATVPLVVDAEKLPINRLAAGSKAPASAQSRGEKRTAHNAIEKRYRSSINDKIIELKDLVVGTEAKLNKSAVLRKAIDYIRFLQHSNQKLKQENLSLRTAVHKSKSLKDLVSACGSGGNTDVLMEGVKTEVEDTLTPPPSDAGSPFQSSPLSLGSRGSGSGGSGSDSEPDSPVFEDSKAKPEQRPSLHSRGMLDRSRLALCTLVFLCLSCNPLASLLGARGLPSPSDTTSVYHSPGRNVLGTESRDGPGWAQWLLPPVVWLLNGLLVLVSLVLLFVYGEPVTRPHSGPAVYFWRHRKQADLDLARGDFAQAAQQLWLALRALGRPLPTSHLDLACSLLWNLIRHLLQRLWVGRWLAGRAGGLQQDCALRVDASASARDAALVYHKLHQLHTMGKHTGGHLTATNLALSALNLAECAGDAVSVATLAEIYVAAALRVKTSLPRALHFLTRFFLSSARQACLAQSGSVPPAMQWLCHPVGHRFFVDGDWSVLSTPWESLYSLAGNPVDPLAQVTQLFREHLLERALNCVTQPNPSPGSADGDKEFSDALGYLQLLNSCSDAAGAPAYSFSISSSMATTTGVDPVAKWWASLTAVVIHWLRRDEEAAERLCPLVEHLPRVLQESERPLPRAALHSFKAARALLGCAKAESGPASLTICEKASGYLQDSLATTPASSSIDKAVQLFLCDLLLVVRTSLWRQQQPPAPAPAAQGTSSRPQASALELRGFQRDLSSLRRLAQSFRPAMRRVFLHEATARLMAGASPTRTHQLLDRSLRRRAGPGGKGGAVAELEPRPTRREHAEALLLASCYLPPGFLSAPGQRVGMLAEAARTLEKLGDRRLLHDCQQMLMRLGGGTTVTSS
Description: Inhibition of SREBP (unknown origin) expressed in HEK293 cells assessed as reduction in LDLr promotor activity after 24 hrs by luciferase reporter assay. A digest of the protocol: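 HEK293 cells transiently co-transfected with pGL4-LDLr-luciferase and pCMV-beta-galactosidase. After 24 h the medium was changed to DMEM with 10% LPDS, compounds were added, and culture continued for 24 h. Luciferase was read and normalized to beta-galactosidase activity. Mean ± SD, n = 3.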

The target of test [3] is T1, 3-hydroxy-3-methylglutaryl-coenzyme A reductase (Homo sapiens). Description: Induction of human HMGCR-dCat-ELuc degradation expressed in HEK293 cells assessed as reduction in luciferase activity measured after 8 hrs in presence of SQS inhibitor TAK-475 by luciferase reporter assay. A digest of the protocol:
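Stable HEK293 HMGCR-dCat-ELuc clone (G418-selected, single clone) was given graded compound concentrations together with 10 µM TAK-475 (SQS inhibitor) for 8 h. The read-out was luciferase activity. Data are mean and SD of biological replicates, n = 4.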

The target is the same in test [4]. Nature of the test: Induction of human HMGCR-dCat-ELuc degradation expressed in HEK293 cells assessed as reduction in luciferase activity measured after 8 hrs by luciferase reporter assay. A digest of the protocol:
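Stable HEK293 clone expressing HMGCR-dCat-ELuc, selected with 0.4 mg/mL G418 and isolated by limiting dilution. Cells were given graded compound concentrations without TAK-475 for 8 h. HMGCR-dCat-ELuc level was read as luciferase activity. Data are mean and SD.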

The target is the same in test [5]. Description: Induction of human HMGCR-dCat-ELuc degradation expressed in HEK293 cells assessed as reduction in luciferase activity after 8 hrs by luciferase reporter assay. A digest of the protocol: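 Stable HMGCR-dCat-ELuc HEK293 clone (G418 0.4 mg/mL selection) treated for 8 h, then assayed for luciferase activity. In some runs, cells were co-treated with the SQS inhibitor TAK-475 at 10 µM. Mean and SD from biological replicates (n = 4 or 8).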

For test [6] the target is unchanged. Nature of the test: Induction of human HMGCR-dCat-ELuc degradation expressed in HEK293 cells assessed as reduction in luciferase activity at 10 uM measured at <4 hrs by luciferase reporter assay. A digest of the protocol:
(§3)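 Time-course degradation assay in the stable HMGCR-dCat-ELuc HEK293 line. Compound at 10 µM, alone or together with the VCP inhibitor CB5083 at 10 µM, for the indicated times. Reporter level read by luciferase activity.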

In test [7] the target is T3, 3-hydroxy-3-methylglutaryl-coenzyme A reductase (Homo sapiens, UniProt P04035).
T3 sequence (P04035 whole entry): T1 sequence (whole entry)
The test is described as §1. A digest of the protocol:
as §2

The target of test [8] is T1, 3-hydroxy-3-methylglutaryl-coenzyme A reductase (Homo sapiens). Description: Induction of human HMGCR-dCat-ELuc degradation expressed in HEK293 cells assessed as reduction in luciferase activity at 10 uM measured at <4 hrs in presence of VCP inhibitor CB5083 by luciferase reporter assay. The method, boiled down:
as §3

SMILES strings stand for the structures. Active and inactive are the calls of the source. No cut-off for these calls is given here.

Turning to `C[C@H](CCCC(C)(C)O)[C@H]1CC[C@@]2(C)C3=C(CC[C@]12C)[C@@]1(C)CC[C@H](O)C(C)(C)[C@@H]1CC3`, the outcome in test [1] was Active. For the same compound, in test [2], the inhibition result was “Active”.
`CC(=O)N1CCN(c2ccc(OCC3COC(Cn4ccnc4)(c4ccc(Cl)cc4Cl)O3)cc2)CC1` (stereo not drawn): the outcome in test [3] was inactive. Also, the Activity entry in test [4] was “Dose-dependent effect”.
With `CC(C)CCC[C@@H](C)[C@H]1CC[C@H]2[C@@H]3CC=C4C[C@@H](O)CC[C@]4(CO)[C@H]3CC[C@]12C`, the result in test [1] was inactive. Besides, the inhibition entry in test [2] was “inactive”.
In the case of `C[C@H](CCCC(C)(C)O)[C@H]1CC[C@H]2[C@@H]3CCC4=CC(=O)CC[C@]4(C)[C@H]3CC[C@]12C`, in test [1], the result was inactive. Besides, the inhibition result in test [2] is “Active”.
Turning to `CC(C)CCC[C@@H](C)[C@H]1CC[C@H]2[C@@H]3C[C@@H](O)[C@@]4(O)C[C@@H](O)CC[C@]4(C)[C@H]3CC[C@]12C`, the result in test [1] was Active. Moreover, in test [2], the inhibition entry was “inactive”.
For the compound `C[C@H](CCCO)[C@H]1CC[C@@]2(C)C3=C(CC[C@]12C)[C@@]1(C)CC[C@H](O)C(C)(C)[C@@H]1CC3`, the result in test [1] was Active. Further, the inhibition result in test [2] is “inactive”.
For the compound `C[C@H](CCCC(C)(C)O)[C@H]1CC[C@H]2[C@@H]3C[C@@H](O)[C@@]4(O)C[C@@H](O)CC[C@]4(C)[C@H]3CC[C@]12C`, in test [1], the outcome was Active. Further, the inhibition result in test [2] is “inactive”.
`CC(C)CCC[C@@H](C)[C@H]1CC[C@H]2[C@@H]3CC=C4C(C)(C)[C@@H](O)CC[C@]4(C)[C@H]3CC[C@]12C`: the outcome in test [1] was inactive. Further, in test [2], the inhibition entry was “inactive”.
For `COc1cccc([C@H]2O[C@H](CC(=O)N3CCC(CC(=O)O)CC3)C(=O)N(CC(C)(C)COC(C)=O)c3ccc(Cl)cc32)c1OC`, the outcome in test [5] was inactive.
On to `CC(C)CCC[C@@H](C)[C@H]1CC[C@@]2(C)C3=C(CC[C@]12C)[C@@]1(C)CC[C@H](O)C(C)(C)[C@@H]1CC3`, for which, in test [1], the outcome was inactive. Further, the inhibition entry in test [2] was “inactive”.
Consider `C[C@H](CCC1OC1(C)C)[C@H]1CC[C@@]2(C)C3=C(CC[C@]12C)[C@@]1(C)CC[C@H](O)C(C)(C)[C@@H]1CC3` (stereo partly drawn), for which the outcome in test [1] was Active. Also, the inhibition result in test [2] is “Active”.
For the compound `CC(C)OP(=O)(OC(C)C)C(Cc1cc(C(C)(C)C)c(O)c(C(C)(C)C)c1)P(=O)(OC(C)C)OC(C)C` [APOMINE], in test [6], the outcome was Active. In addition, the EC50 in test [7] worked out at 470 nM. For the same compound, the Activity entry in test [1] was “Dose-dependent effect”. For the same compound, in test [8], the result was inactive. For the same compound, in test [2], the inhibition entry is “inactive”.
Turning to `CC(C)CCC[C@@H](C)[C@H]1CC[C@@]2(C)C3=C(C(=O)C[C@]12C)[C@@]1(C)CC[C@H](O)C(C)(C)[C@@H]1CC3=O`, the result in test [1] was Active. For the same compound, the inhibition result in test [2] is “inactive”.
As for `C[C@H](CCCC(C)(C)O)[C@H]1CC[C@H]2[C@@H]3CC=C4C[C@@H](O)CC[C@]4(C)[C@H]3CC[C@]12C`, in test [7], the concentration giving a half-maximal response (EC50) was 630 nM. Moreover, the Activity entry in test [1] was “Dose-dependent effect”. Also, the inhibition result in test [2] was “Active”.
Take `C[C@H](CCC(O)C(C)(C)O)[C@H]1CC[C@@]2(C)C3=C(CC[C@]12C)[C@@]1(C)CC[C@H](O)C(C)(C)[C@@H]1CC3` (stereo partly drawn): in test [1], the outcome was Active. In addition, the inhibition entry in test [2] is “Active”.
